Experimental data: ChEMBL document CHEMBL4400542, “Epidermal Growth Factor Receptor-Targeted Multifunctional Photosensitizers for Bladder Cancer Imaging and Photodynamic Therapy” (J Med Chem, 2019); call rule not given here
Values belong to the molecule of their own block, whether it stands above or below them.

Experiments:
UMUC3 [1] = test: Photo-activated cytotoxicity against human UM-UC-3 cells assessed as reduction in cell viability preincubated for 24 hrs followed by 1 J/cm2 light irradiation and measured after 48 hrs formulated with 1% tween 80 solution by MTT assay; format: functional, cell-based; conditions: UMUC3, light or radiation study
In short: (§1)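 Cells plated at 10k per well, allowed 24 h to adhere, then PS added in two-fold dilutions from 1 µM top for 24 h. Irradiated at 665 nm, 1.0 J/cm2 at 3.2 mW/cm2. Viability by MTT 48 h after PDT: about 2 h incubation, formazan dissolved in DMSO, absorbance at 570 nm.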

UMUC3 [2] = test: Photo-activated cytotoxicity against human UM-UC-3 cells assessed as reduction in cell viability preincubated for 24 hrs followed by 1 J/cm2 light irradiation and measured after 48 hrs formulated with 2% pluronic F-127 solution by MTT assay; format: functional, cell-based; conditions: UMUC3, light or radiation study; in short: as §1
T-24 [3] = test: Photo-activated cytotoxicity against human T24 cells assessed as reduction in cell viability preincubated for 24 hrs followed by 1 J/cm2 light irradiation and measured after 48 hrs formulated with 1% tween 80 solution by MTT assay; format: functional, cell-based; conditions: T-24, light or radiation study; in short: as §1
T-24 [4] = test: Photo-activated cytotoxicity against human T24 cells assessed as reduction in cell viability preincubated for 24 hrs followed by 1 J/cm2 light irradiation and measured after 48 hrs formulated with 2% pluronic F-127 solution by MTT assay; format: functional, cell-based; conditions: T-24, light or radiation study; in short: as §1
[5] = Drug accumulation in human UM-UC-3 cells at 500 nM formulated with 1% tween 80 solution after 24 hrs by CARY-fluorimetry; format: ADME, cell-based; conditions: umuc3, 24 h, 0.5 µM
[6] = Drug accumulation in human UM-UC-3 cells at 500 nM formulated with 2% pluronic F-127 solution after 24 hrs by CARY-fluorimetry; format: ADME, cell-based; conditions: umuc3, 24 h, 0.5 µM
[7] = Drug accumulation in mitochondria of human UM-UC-3 cells at 500 nM formulated with 1% tween 80 solution after 24 hrs by mitotracker red based fluorimetry; format: ADME; conditions: umuc3, 24 h, 0.5 µM
[8] = Drug accumulation in lysosomes of human UM-UC-3 cells at 500 nM formulated with 1% tween 80 solution after 24 hrs by lysosphere green based fluorimetry; format: ADME, subcellular, Lysosome; conditions: umuc3, 24 h, 0.5 µM
[9] = Drug accumulation in mitochondria of human UM-UC-3 cells at 500 nM formulated with 2% pluronic F-127 solution after 24 hrs by mitotracker red based fluorimetry; format: ADME; conditions: umuc3, 24 h, 0.5 µM
[10] = Drug accumulation in lysosomes of human UM-UC-3 cells at 500 nM formulated with 2% pluronic F-127 solution after 24 hrs by lysosphere green based fluorimetry; format: ADME, subcellular, Lysosome; conditions: umuc3, 24 h, 0.5 µM
[11] = Drug accumulation in mitochondria of human T24 cells at 500 nM formulated with 1% tween 80 solution after 24 hrs by mitotracker red based fluorimetry; format: ADME; conditions: t-24, 24 h, 0.5 µM
[12] = Drug accumulation in lysosomes of human T24 cells at 500 nM formulated with 1% tween 80 solution after 24 hrs by lysosphere green based fluorimetry; format: ADME, subcellular, Lysosome; conditions: t-24, 24 h, 0.5 µM
[13] = Drug accumulation in mitochondria of human T24 cells at 500 nM formulated with 2% pluronic F-127 solution after 24 hrs by mitotracker red based fluorimetry; format: ADME; conditions: t-24, 24 h, 0.5 µM
[14] = Drug accumulation in lysosomes of human T24 cells at 500 nM formulated with 2% pluronic F-127 solution after 24 hrs by lysosphere green based fluorimetry; format: ADME, subcellular, Lysosome; conditions: t-24, 24 h, 0.5 µM
[15] = Drug uptake in human UM-UC-3 cells assessed as increase in gray value intensity at 500 nM after 48 hrs in presence of gleevec by Hoechst 33342 staining based fluorescence microscopy; format: ADME, cell-based; conditions: umuc3, 24 h, 0.5 µM, in the assay text read “after 24 hrs” for “after 48 hrs”
In short: (§2)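 Cells plated at 100k per well, grown to 80% confluency, refreshed, then incubated 24 h with PS at 500 nM with or without Gleevec 5 µM. Washed twice with PBS, Hoechst 33342 added, imaged by fluorescence microscopy; grey value normalized to cell number, triplicate groups and images.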

[16] = Drug uptake in human UM-UC-3 cells assessed as increase in gray value intensity at 500 nM after 48 hrs in absence of gleevec by Hoechst 33342 staining based fluorescence microscopy; format: ADME, cell-based; conditions: umuc3, 24 h, 0.5 µM, in the assay text read “24 hrs” for “48 hrs”; in short: as §2
[17] = Drug uptake in human UM-UC-3 cells assessed as increase in gray value intensity at 1 uM pretreated for 24 hrs followed by compound washout and measured after 4 hrs by Hoechst 33342 staining based fluorescence microscopy; format: ADME, cell-based; conditions: umuc3, 4 h
In short: (§3)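 Cells pre-incubated 24 h with free erlotinib before PS addition. Legend describes PS at 1 uM or erlotinib at 3 uM for 4 h, then three warm PBS washes. Imaged by fluorescence microscopy; grey value per field normalized to cell count, triplicate wells, each imaged in triplicate.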

[18] = Drug uptake in human T24 cells assessed as increase in gray value intensity at 1 uM pretreated for 24 hrs followed by compound washout and measured after 4 hrs by Hoechst 33342 staining based fluorescence microscopy; format: ADME, cell-based; conditions: t-24, 4 h; in short: as §3
[19] = Drug uptake in human UM-UC-3 cells xenografted in SCID mouse at 0.47 umol/kg formulated with 2% pluronic F-127 solution and measured at 24 hrs post injection by IVIS analysis; format: ADME, cell-based, UMUC3; conditions: in vivo
In short: (§4)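 SCID mice (3/group) bearing UMUC3 or T24 tumors of 4–5 mm injected with PS at 0.47 µmol/kg in Tween80 or Pluronic F-127. Tumor, liver and skin fluorescence followed by IVIS optical imaging (ex 675 nm, em 720) at several time points including 24 h.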

[20] = Drug uptake in human UM-UC-3 cells xenografted in SCID mouse at 0.47 umol/kg formulated with 1% tween 80 solution and measured at 24 hrs post injection by IVIS analysis; format: ADME, cell-based, UMUC3; conditions: in vivo; in short: as §4
[21] = Drug uptake in human T24 cells xenografted in SCID mouse at 0.47 umol/kg formulated with 2% pluronic F-127 solution and measured at 24 hrs post injection by IVIS analysis; format: ADME, cell-based, T-24; conditions: in vivo; in short: as §4
[22] = Drug uptake in human T24 cells xenografted in SCID mouse at 0.47 umol/kg formulated with 1% tween 80 solution and measured at 24 hrs post injection by IVIS analysis; format: ADME, cell-based, T-24; conditions: in vivo; in short: as §4
UMUC3 [23] = test: Anti-tumor activity against human UM-UC-3 cells xenografted in SCID mouse assessed as tumor cure at 0.47 umol/kg, iv in presence of 135 J/cm2 light irradiation at 24 hrs post injection and measured at day 60; format: functional
In short: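 UMUC-3 cells implanted in right flank of SCID mice; at 4–5 mm tumors, PS given i.v. at 0.47 µmol/kg. Tumors exposed to 665 nm light, 135 J/cm2 at 75 mW/cm2, 24 h post-injection. Tumor regrowth monitored daily; mice euthanized at >400 mm3; tumor-free status scored at day 60.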

UMUC3 [24] = test: Induction of oxidative stress in human UM-UC-3 cells assessed as increase in ROS production at 1 uM in presence of 1 J/cm2 light irradiation and measured at 20 min post light exposure by DCFDA-fluorescence based assay relative to control; format: functional
In short: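 UMUC3 cells at 10k per well; after 24 h, PS added at 1 µM for 24 h (Tween80 formulation). DCFDA 1 µM for 20 min, fluorescence read (ex 492, em 517). Then 665 nm light, 1 J total at 3.2 mW/cm2, and read again. No-DCFDA background subtracted; 0.05% H2O2 control wells.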

[25] = Stability at -4 degC for 2 months; format: physicochemical; conditions: 1461 h
In short: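 Photosensitizer formulations in Tween80 or Pluronic F-127 were stored at -4 °C, alongside a -20 °C set, for two months. Stability was judged by visible precipitation and change in pH.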

[26] = Stability at -20 degC for 2 months; format: physicochemical; conditions: 1461 h
In short: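 Formulated PS stored at -4 °C or -20 °C for two months; checked for precipitation and pH change.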

T-24 [27] = test: Induction of apoptosis in human T24 cells assessed as increase in apoptotic cells at 1 uM in absence of light by Annexin V/propidium iodide-staining based flow cytometry; format: cell-based; conditions: t-24, 1 µM
UMUC3 [28] = test: Induction of apoptosis in human UM-UC-3 cells assessed as increase in apoptotic cells at 1 uM in absence of light by Annexin V/propidium iodide-staining based flow cytometry; format: cell-based; conditions: umuc3, 1 µM
[29] = Drug uptake in human UM-UC-3 cells xenografted in SCID mouse at 50 uCi, iv measured at 110 min post injection by PET imaging analysis; conditions: in vivo

Drug uptake [5]: Active | Drug uptake [6]: Active | Drug uptake [7]: Active | Drug uptake [8]: Active | Drug uptake [9]: Active | Drug uptake [10]: Active | Drug uptake [11]: Active | Drug uptake [12]: Active | Drug uptake [13]: Active | Drug uptake [14]: Active | Drug uptake [15]: Not Active | Drug uptake [16]: Not Active | Drug uptake [17]: Not Active | Drug uptake [18]: Active | Drug uptake [19]: Active | Drug uptake [20]: Active | Drug uptake [21]: Active | Drug uptake [22]: Active | Stability [25]: Stable | Stability [26]: Stable
SMILES: CCC1=C(C)c2cc3[nH]c(cc4nc(c5c6[nH]c(cc1n2)c(C)c6C(=O)C5)[C@@H](CCC(=O)NCc1cccc(C#Cc2cccc(Nc5ncnc6cc(OCCOC)c(OCCOC)cc56)c2)c1)[C@@H]4C)c(C)c3C(C)OCc1cccc([127I])c1 (some centres undefined)
IC50 (UMUC3 [1]): 36.4 nM | IC50 (UMUC3 [2]): 58.4 nM | IC50 (T-24 [3]): 137 nM | IC50 (T-24 [4]): 315 nM | Activity (UMUC3 [23]): 55% | fold change (FC) (UMUC3 [24]): 4.5 | Activity (T-24 [27]): Non-Toxic | Activity (UMUC3 [28]): Non-Toxic

Drug uptake [29]: Not Active
SMILES: OC[C@H]1OC(O)[C@H]([18F])[C@@H](O)[C@@H]1O (some centres undefined) [FLUDEOXYGLUCOSE F 18]
